Rows were chosen to be rich in hits. Some 1.4% of all compounds tested hit in one or more screens of this group.
CR mimetic SO: reduction of superoxide in aged yeast, primary screen, HTS | 0.18% of 330,000 active | S. cerevisiae aged cells, superoxide DHE fluorescence; active compounds read low | AID 2690, 2010 | superoxide response (% of plate mean), % at 10 µM;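 active = superoxide response under a set limit, about three screen SD below normal, cut at about 65% in these data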;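 note: yeast aged for seven days with compound at 30 °C before DHE staining; 100% = average MFI of all compound-treated wells on the plate with controls excluded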
HDAC3 inh: HDAC3 deacetylase inhibitors, primary screen, biochemical, fluorescence, cell-free homogeneous; AID 2718, 2010; recombinant HDAC3, fluorogenic peptide/trypsin coupled; 0.15% of 320,000 active; inhibition, % at 8.3 µM; Histone deacetylase 3 (Homo sapiens), O15379; in the data active = inhibition above about 26%, passing the limit was not always enough
Efflux pump inh: inhibitors of Candida efflux pumps in yeast, primary screen, S. cerevisiae, Nile Red, multiplex; S. cerevisiae Candida pump triplex; inhibition, % at 10 µM; 0.44% of 330,000 active; AID 485275, 2010;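 active = plate passing quality check with inhibition over a set limit, or well fluorescence over plate mean plus 4 SD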;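 note: Nile Red retained in pooled yeast measured as flow cytometry median fluorescence; 0% = buffer negative control and 100% = Enniatin B positive control; higher means more Nile Red kept so more efflux inhibition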
IDE act: human IDE activators in live cells, primary screen, fluorescence polarization, HEK cells, FAbeta-B substrate; Insulin-degrading enzyme (Homo sapiens), P14735; FAbeta-B cleavage; 0% vehicle, 100% cell-free pure enzyme wells; activation, % at 5.96 µM; 0.073% of 340,000 active;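 active = activation above the mean of all tested compounds plus 3 SD, set per screening campaign, cut at about 17% in these data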
Target sequence (P14735 whole entry, looked up): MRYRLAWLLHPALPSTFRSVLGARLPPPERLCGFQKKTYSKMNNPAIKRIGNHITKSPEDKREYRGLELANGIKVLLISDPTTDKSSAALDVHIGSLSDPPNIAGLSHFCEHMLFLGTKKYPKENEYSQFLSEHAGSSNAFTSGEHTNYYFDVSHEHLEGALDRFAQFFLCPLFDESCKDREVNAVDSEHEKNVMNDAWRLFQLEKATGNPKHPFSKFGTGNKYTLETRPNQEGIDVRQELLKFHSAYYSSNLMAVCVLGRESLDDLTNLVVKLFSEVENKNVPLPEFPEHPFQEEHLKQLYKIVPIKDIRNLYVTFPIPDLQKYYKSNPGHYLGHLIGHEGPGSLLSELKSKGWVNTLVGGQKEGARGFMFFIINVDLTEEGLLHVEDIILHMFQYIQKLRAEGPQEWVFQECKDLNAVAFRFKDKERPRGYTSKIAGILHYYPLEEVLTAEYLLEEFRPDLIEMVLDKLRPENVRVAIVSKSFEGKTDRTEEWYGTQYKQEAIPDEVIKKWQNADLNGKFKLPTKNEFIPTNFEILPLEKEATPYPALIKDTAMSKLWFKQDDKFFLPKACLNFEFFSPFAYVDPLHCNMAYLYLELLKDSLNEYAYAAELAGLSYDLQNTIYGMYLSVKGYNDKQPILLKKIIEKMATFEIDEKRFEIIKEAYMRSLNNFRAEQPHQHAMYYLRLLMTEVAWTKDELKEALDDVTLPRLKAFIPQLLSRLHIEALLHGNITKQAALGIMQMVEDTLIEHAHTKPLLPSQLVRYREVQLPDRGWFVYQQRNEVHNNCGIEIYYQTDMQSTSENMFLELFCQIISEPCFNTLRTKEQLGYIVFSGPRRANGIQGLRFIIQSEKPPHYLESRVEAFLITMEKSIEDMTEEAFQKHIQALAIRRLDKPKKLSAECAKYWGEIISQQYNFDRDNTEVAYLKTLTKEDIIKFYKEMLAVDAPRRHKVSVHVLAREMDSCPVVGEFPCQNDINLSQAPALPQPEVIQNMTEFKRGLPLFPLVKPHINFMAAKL
TbMetRS inhib: T. brucei MetRS inhibitors, primary screen, biochemical, luminescence; methionyl-tRNA synthetase (Trypanosoma brucei brucei); purified T. brucei MetRS, ATP depletion, Kinase-Glo luminescence; inhibition, % at 11.9 µM; 0.4% of 360,000 active; AID 624268, 2012;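 active = inhibition above a per-plate cutoff of the control wells' mean inhibition plus 3 SD, cut at about 5.5% in these data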;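 note: 0% = DMSO wells median and 100% = median of wells with control inhibitor compound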
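Test system – parasite MetRS enzyme · Reagent – substrates ATP, L-methionine and bulk Escherichia coli tRNA · Doses – 11.9 µM compound single dose, 0.9% DMSO · Times – 15 min enzyme-compound preincubation, 2 h reaction, 10 min detection, 25 °C · Signal – Kinase-Glo luminescence, ATP depletion format · Controls – DMSO-only wells as low control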
IDE inh: human IDE inhibitors in live cells, primary screen, fluorescence polarization, HEK cells, FAbetaB substrate; inhibition, % at 5.59 µM; FAbetaB cleavage; AID 434962, 2010; 0.41% of 320,000 active;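 active = percent inhibition above the average of all tested compounds plus 3 SD, set per screening campaign, cut at about 16% in these data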;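 note: IDE supplied by intact live HEK cells; FP after avidin binding of uncleaved biotin substrate so inhibition keeps polarization high; 0% = DMSO wells and 100% = 60 µM reference IDE inhibitor Ii1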
Tb MetRS conf: T. brucei MetRS inhibitors, confirmation, biochemical, luminescence; shares compounds with TbMetRS inhib; T. brucei MetRS enzyme, luminescence (ATP depletion); inhibition, % at 11.9 µM; 93% of 1,400 active; in the data active = inhibition above about 7%
Jurkat tox: Jurkat T cell cytotoxicity, cytotoxicity control for T. brucei MetRS inhibitor project, luminescence, high throughput; shares compounds with TbMetRS inhib; Jurkat cells viability, ATP luminescence; inhibition, % at 8.3 µM; 12% of 1,400 active; AID 624413, 2012; in the data active = inhibition above about 15%;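 note: 0% = vehicle and 100% = reference inhibitor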
TbMetRS FP orth: T. brucei MetRS inhibitors, orthogonal assay for T. brucei MetRS inhibitor project, biochemical, fluorescence polarization | shares compounds with TbMetRS inhib | purified T. brucei MetRS | inhibition, % at 11.9 µM | 44% of 1,400 active | AID 651607, 2012; in the data active = inhibition above about 17%;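 note: 0% = vehicle wells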
The depositor's hits bear a star; u = inconclusive; x = no result given.

SMILES	CR mimetic SO	HDAC3 inh	Efflux pump inh	IDE act	TbMetRS inhib	IDE inh	Tb MetRS conf	Jurkat tox	TbMetRS FP orth
S=C(NCCSCc1ccc(Cl)cc1)Nc1ccccc1	98	7	0	-3	30*	-2	51*	5	50*
Cc1nc2ccc(S(=O)(=O)CCC(=O)NCc3ccc(Cl)cc3)cc2s1	x	x	x	x	1	x	x	x	x
CC(C)(C)OC(=O)[C@H](Cc1ccccc1)NC(=O)c1nc[nH]c1C(=O)N[C@@H](CCCCN)C(=O)OC(C)(C)C	124	15	0	7	0	1	x	x	x
O=C(C[C@H]1C(=O)N(Cc2ccccc2)C[C@@H]1c1ccc(Br)cc1)Nc1ccc(Br)cc1	x	x	x	x	77*	x	94*	6	83*
Nc1c(Cl)ncnc1Nc1ccc(C(=O)O)cc1	x	x	x	3	46*	x	74*	-7	46*
COc1ccc(NC(=O)C(NC(C)=O)C(=O)NCc2ccc(F)cc2)cc1 (stereo unspecified)	103	-3	0	3	2	-3	x	x	x
CSc1nc2ccc(Cl)cc2[nH]1	93	-1	0	2	1	5	x	x	x
Fc1ccc2[nH]c3c(NCCN4CCOCC4)ncnc3c2c1	93	-12	0	-1	27*	3	47*	14	20*
CC1(C)CC(NC(=O)C2CCN(S(=O)(=O)c3cccc(C(F)(F)F)c3)CC2)CC(C)(C)N1	94	-4	0	-1	0	7	x	x	x
COc1cc(F)ccc1-c1cc(C(=O)NCc2cc(C(F)(F)F)cc(C(F)(F)F)c2)[nH]n1	x	x	x	x	0	x	x	x	x
CC(Oc1ccc2c(-c3ccccc3)cc(=O)oc2c1)C(=O)NC(Cc1c[nH]c2ccc(O)cc12)C(=O)O (stereo unspecified)	101	7	0	7	7.4*	4	17*	-4	7
COc1ccccc1NC(=O)c1ccc(-n2ccnc2)c([N+](=O)[O-])c1	115	2	0	-3	8.8*	-3	27*	15	22*
CCO[C@@H]1OC(C(=O)NCc2nc3ccccc3[nH]2)=C[C@H](c2ccc(C(F)(F)F)cc2)[C@H]1CCCO	105	19	0	-2	33*	0	61*	3	38*
CCN(CC(=O)Nc1cccc(OC)c1)C(=O)C1CC(=O)N(Cc2ccccc2Cl)C1 (stereo unspecified)	x	x	x	x	0	x	x	x	x
CC1(C(=O)NCc2ccccc2)CN(S(C)(=O)=O)CC(=O)N1CCCN1CCOCC1 (stereo unspecified)	x	x	x	x	0	x	x	x	x
CCOC(=O)c1sc(N/N=C/c2ccccc2)nc1C	106	3	0	-3	0	6	x	x	x
COc1ccc(/C=N/NC(=O)c2cc(O)c(O)c(O)c2)cc1Cn1cc([N+](=O)[O-])cn1	x	x	x	-10	5.6*	x	13*	2	9
CN(CC(=O)Nc1ccc(Cl)cc1)C(=O)c1cccc(S(=O)(=O)N(C)C)c1	90	x	1	7	9.1*	0	19*	5	6
COc1cccc(CC(=O)Nc2nc3ccccc3[nH]2)c1	109	-1	0	1	6.0*	3	14*	0	7
O=C(O)c1cccc(Cn2c(Cl)c(/C=N/NC(=O)c3cc4ccccc4cc3O)sc2=O)c1	118	x	0	2	5.7*	-2	18*	-1	34*
O=C(Cn1cnc(S(=O)(=O)N2CCCC2)c1)Nc1cccc(Br)c1	91	-1	0	3	14*	-5	36*	1	15
OC(COc1ccc(Br)cc1)CN1CCC(Cc2ccccc2)CC1 (stereo unspecified)	72	u	0	2	-1	6	x	x	x
COc1ccc(OCC(O)CNC(=O)Nc2ccccc2)cc1 (stereo unspecified)	92	3	0	7	9.4*	4	21*	8	11
O=C(CSc1nnc(Nc2ccccc2)s1)NC1CCS(=O)(=O)C1 (stereo unspecified)	106	-1	0	0	9.4*	3	27*	0	9
Cc1nonc1NC(=O)CSc1nc2ccc(Cl)cc2[nH]1	104	1	0	3	19*	-5	33*	-7	18*
SMILES	CR mimetic SO	HDAC3 inh	Efflux pump inh	IDE act	TbMetRS inhib	IDE inh	Tb MetRS conf	Jurkat tox	TbMetRS FP orth
O=C(NCc1cc(Cl)cc(Cl)c1)c1ccc2sc([C@@H]3O[C@H](CO)[C@H](O)[C@H](O)[C@H]3O)nc2c1	x	x	x	x	18*	x	51*	-3	27*
Cc1noc(C)c1S(=O)(=O)Nc1ccc2c(c1)C(=O)N([C@H](C)CO)C[C@H](C)[C@@H](CN(C)S(=O)(=O)c1ccccc1)O2	96	-4	0	0	0	1	x	x	x
COc1ccc(Cc2n[nH]c(=S)n2NC(=O)Nc2ccc(Cl)c(Cl)c2)cc1	99	-1	0	-6	37*	-2	50*	8	32*
O=C(CNC(=O)C1COc2ccccc2O1)N/N=C/c1ccc(O)cc1O (stereo unspecified)	98	1	0	6	12*	-2	36*	52*	17*
Cn1cnc2cc(NCc3ccc(Cl)cc3)ccc21	101	-9	0	6	7.2*	-5	16*	1	1
Cc1ccccc1NC(=O)CCNS(=O)(=O)c1ccc2c(c1)CCC(=O)N2	91	-2	0	0	0	7	x	x	x
CN(C)CC1CCCCC1OC(=O)/C=C/c1ccccc1 (stereo unspecified)	110	-4	0	3	3	5	x	x	x
Cc1c(C)c2c(OCC(=O)NCc3ccncc3)cc3c(c2oc1=O)CCC(C)(C)O3	100	-28	0	-10	1	9	x	x	x
Cc1ccc(N(CC(=O)N/N=C/c2cccs2)S(C)(=O)=O)cc1	111	0	-1	5	0	1	x	x	x
CC(=O)N1CCc2cc(S(=O)(=O)NCCCN3CCC(C)CC3)ccc21	91	u	0	-2	0	-2	x	x	x

Screening results (PubChem BioAssay)
